Laboratory results: ChEMBL document CHEMBL2417525, “In vitro pharmacological and toxicological effects of norterpene peroxides isolated from the Red Sea sponge Diacarnus erythraeanus on normal and cancer cells” (J Nat Prod, 2013)
Calls of active or inactive are those of the source. No cut-off for these calls is given here.

What was measured:
[1] = system: PC-3; assay: Cytotoxicity against human PC3 cells after 72 hrs by MTT assay; type: functional, cell-based
Procedure, shortened: (§1)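 MTT reduction read by spectrophotometry after 72 h compound exposure; growth measured as treated vs control optical density, IC50 taken as the concentration giving 50% growth reduction. Six replicates per condition. Cells grown in RPMI with 10% heat-inactivated FBS, 4 mM glutamine, gentamicin and penicillin–streptomycin; NHDF fibroblasts were instead kept in FGM-2 fibroblast medium.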

[2] = system: MCF7; assay: Cytotoxicity against human MCF7 cells after 72 hrs by MTT assay; type: functional, cell-based; procedure, shortened: as §1
[3] = system: A549; assay: Cytotoxicity against human A549 cells after 72 hrs by MTT assay; type: functional, cell-based; procedure, shortened: as §1
[4] = system: SK-MEL-28; assay: Cytotoxicity against human SK-MEL-28 cells after 72 hrs by MTT assay; type: functional, cell-based; procedure, shortened: as §1
[5] = system: U-251; assay: Cytotoxicity against human U251 cells after 72 hrs by MTT assay; type: functional, cell-based; procedure, shortened: as §1
[6] = Cytotoxicity against human U373 cells after 72 hrs by MTT assay; type: functional, cell-based, U-373MG ATCC; procedure, shortened: as §1
[7] = Cytotoxicity against human Hs683 cells after 72 hrs by MTT assay; type: functional, cell-based, Hs 683; procedure, shortened: as §1
[8] = system: U-373MG ATCC; assay: Induction of ROS production in human U373 cells at 10 uM after 48 hrs by flow cytometry; type: functional, cell-based
Procedure, shortened: (§2)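 Hs683 and U373 glioma cells were exposed to 10 μM for 48 and 72 h; the positive control was 4 mM H2O2 for 1 h. Cells were then loaded with 20 μM DCFH-DA in phenol-red-free RPMI for 1 h at 37 °C, washed twice and detached. Fluorescence was measured by flow cytometry, run once in quadruplicate.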

[9] = system: Hs 683; assay: Induction of apoptosis in human Hs683 cells at 1 uM after 72 hrs by TUNEL staining; type: functional, cell-based
[10] = system: U-373MG ATCC; assay: Induction of apoptosis in human U373 cells at 1 uM after 72 hrs by TUNEL staining; type: functional, cell-based
[11] = system: Hs 683; assay: Induction of ROS production in human Hs683 cells at 10 uM after 72 hrs by flow cytometry; type: functional; procedure, shortened: as §2
[12] = Induction of ROS production in human U373 cells at 10 uM after 72 hrs by flow cytometry; type: functional, U-373MG ATCC; procedure, shortened: as §2
[13] = system: SK-MEL-28; assay: Cytotoxicity against human SK-MEL-28 cells assessed as growth inhibition at 10 uM after 24 hrs by MTT assay; type: functional, cell-based
[14] = system: SK-MEL-28; assay: Cytotoxicity against human SK-MEL-28 cells assessed as growth inhibition at 10 uM after 24 to 72 hrs by quantitative video microscopic analysis; type: functional, cell-based
Procedure, shortened: (§3)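 Computer-assisted phase-contrast time-lapse microscopy in T25 flasks with 10 μM compound. Cells were counted on images at 6, 12, 24 h for U373 and A549, and at 24, 48, 72 h for SKMEL-28. Global growth is last-image count over first-image count. The ratio index is treated global growth over untreated control global growth. Run in triplicate.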

[15] = system: U-373MG ATCC; assay: Cytotoxicity against human U373 cells assessed as growth inhibition at 10 uM […] by quantitative video microscopic analysis; type: functional, cell-based; procedure, shortened: as §3
[16] = system: A549; assay: Cytotoxicity against human A549 cells assessed as growth inhibition at 10 uM […] by quantitative video microscopic analysis; type: functional, cell-based; procedure, shortened: as §3
[17] = system: U-373MG ATCC; assay: Cytotoxicity against human U373 cells assessed as growth inhibition at 10 uM after 24 hrs by MTT assay; type: functional, cell-based
[18] = system: A549; assay: Cytotoxicity against human A549 cells assessed as growth inhibition at 10 uM after 24 hrs by MTT assay; type: functional, cell-based
[19] = system: NHDF; assay: Cytotoxicity against human NHDF cells after 72 hrs by MTT assay; type: cell-based; procedure, shortened: as §1
[20] = system: HaCaT; assay: Cytotoxicity against human HaCaT cells after 72 hrs by MTT assay; type: cell-based; procedure, shortened: as §1
[21] = system: HBL-100; assay: Cytotoxicity against human HBL100 cells after 72 hrs by MTT assay; type: cell-based; conditions: HBL-100, 72 h; procedure, shortened: as §1
[22] = system: LoVo; assay: Cytotoxicity against human LoVo cells after 72 hrs by MTT assay; type: functional, cell-based; procedure, shortened: as §1
[23] = system: B16-F10; assay: Cytotoxicity against mouse B16F10 cells after 72 hrs by MTT assay; type: functional, cell-based; conditions: B16-F10, 72 h; procedure, shortened: as §1
[24] = system: PC-3; assay: Induction of apoptosis in human PC3 cells at 1 uM after 72 hrs by TUNEL staining; type: functional
Procedure, shortened: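 TUNEL apoptosis staining with a commercial kit, read by flow cytometry. PC3 prostate cells were untreated or exposed to 1 μM for 72 h, four replicates. Kit-supplied lymphoma cells served as extra negative and positive controls.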

[25] = Homo sapiens, PC-3, 72 h, read-out: IC50
[26] = Homo sapiens, MCF7, 72 h, read-out: IC50
[27] = Homo sapiens, A549, 72 h, read-out: IC50
[28] = Homo sapiens, SK-MEL-28, 72 h, read-out: IC50
[29] = Homo sapiens, U-251, 72 h, read-out: IC50
[30] = Homo sapiens, U373 MG, 72 h, read-out: IC50
[31] = Homo sapiens, Hs 683, 72 h, read-out: IC50

Structure (SMILES)	IC50 [1, 25]	IC50 [2, 26]	IC50 [3, 27]	IC50 [4, 28]	IC50 [5, 29]	IC50 [6, 30]	IC50 [7, 31]	other results
COC(=O)[C@H](C)[C@H]1CC[C@@](C)(CCC2=C(C)CCCC2(C)C)OO1 [NUAPAPUIN A METHYL ESTER]	80 µM	51 µM	25 µM	80 µM	91 µM	99 µM	38 µM	
CC1=C(CC/C(C)=C/CC[C@@]2(C)CC[C@H]([C@H](C)C(=O)O)OO2)C(C)(C)CCC1	8 µM	7 µM	3 µM	8 µM	8 µM	7 µM	4 µM	Activity [8]: Active; Activity [9]: inactive; Activity [10]: inactive; Activity [11]: 30%; Activity [12]: 30%; growth inhibition (GI) [13]: Active; growth inhibition (GI) [14]: Active; growth inhibition (GI) [15]: Active; growth inhibition (GI) [16]: Active; growth inhibition (GI) [17]: Active; growth inhibition (GI) [18]: Active; IC50 [19]: 26 µM; IC50 [20]: 23 µM; IC50 [21]: 3 µM; IC50 [22]: 6 µM; IC50 [23]: 3 µM
C/C(=C\CC[C@]1(C)CC[C@@H]([C@@H](C)C(=O)O)OO1)CCC12OC1(C)CCCC2(C)C (relative stereo)	2 µM	6 µM	3 µM	22 µM		7 µM	3 µM	
O=C1N[C@@H]2C(=C[C@H](O)[C@@H](O)[C@H]2O)c2cc3c(c(O)c21)OCO3 [NARCICLASINE]								Activity [24]: >85%
C=C1CCC[C@@H]2[C@@](C)(CC[C@@]3(C)CC[C@H]([C@H](C)C(=O)OC)OO3)[C@H](C)CC[C@@]12C	44 µM	36 µM	24 µM	44 µM	54 µM	53 µM	35 µM	
C=C1CCC[C@@H]2[C@@H](CC[C@@]3(C)CC[C@H]([C@H](C)C(=O)O)OO3)[C@H](C)CC[C@@]12C [SIGMOSCEPTRELLIN B]	> 100 µM	> 100 µM	> 100 µM	> 100 µM	> 100 µM	> 100 µM	> 100 µM	
COC(=O)[C@@H](C)[C@H]1CC[C@@](C)(CCC2=C(C)CCCC2(C)C)OO1								IC50 ([1]; pc-3): ND(Unstable); IC50 ([2]; mcf7): ND(Unstable); IC50 ([3]; a549): ND(Unstable); IC50 ([4]; sk-mel-28): ND(Unstable); IC50 ([5]; u-251): ND(Unstable); IC50 ([6]; u-373mg atcc): ND(Unstable); IC50 ([7]; hs 683): ND(Unstable)
C=C1CCCC(C)(C)C1(O)CC/C(C)=C/CC[C@]1(C)CC[C@@H]([C@@H](C)C(=O)O)OO1 (stereo partly specified) [HURGHAPEROXIDE]	73 µM	45 µM	31 µM	73 µM	87 µM	83 µM	37 µM	
CC1=C(CC[C@]2(C)O[C@H]2CC[C@]2(C)CC[C@@H]([C@@H](C)C(=O)O)OO2)C(C)(C)CCC1 (relative stereo)	1 µM	4 µM	3 µM	15 µM		4 µM	3 µM	
